In the library only some 1.4% were active in any assay of this set; here they are far more common.
CTSL1 counter: Fasciola hepatica cathepsin L1 inhibitors, primary screen, counter-screen for PFM18AAP inhibitor project, biochemical, QFRET, fluorogenic peptide substrate. recombinant F. hepatica cathepsin L1, Z-Leu-Arg-MCA fluorescence. inhibition, % at 5.96 µM. actives 0.49% (n = 300,000). AID 1906, 2009;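 active = inhibition above the mean of all tested compounds plus 3 SD, set per screening campaign, cut at about 17% in these data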
UBC9 SUMO inh: inhibitors of in vitro SUMOylation cascade, primary screen, biochemical, HTRF, uHTS | SUMO-conjugating enzyme UBC9 (Homo sapiens), P63279 | HTRF SUMOylation assay, SAE1/SAE2 + UBC9 | inhibition, % at 35 µM | actives 0.36% (n = 290,000) | AID 2006, 2009; in the data active = inhibition above about 50%, passing the limit was not always enough
Neddyl block: inhibitors of cullin neddylation, primary screen, biochemical, TR-FRET, uHTS, NAE and Ubc12; NEDD8-conjugating enzyme Ubc12 (Homo sapiens) + NEDD8-activating enzyme E1 regulatory …; inhibition, % at 25 µM; actives 0.58% (n = 360,000); in the data active = inhibition above about 36%
UCH37 inh: inhibitors of human UCH37 deubiquitinase, primary screen, biochemical, Ub-AMC cleavage, fluorescence; Ubiquitin carboxyl-terminal hydrolase isozyme L5 (Homo sapiens), Q9Y5K5; purified proteasome/UCH37; inhibition, % (concentration not given with the values); actives 0.33% (n = 330,000); AID 588478, 2011;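 active = mean inhibition over replicate wells above about 20%, limit read from the data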
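Material: human UCH37 enzyme supplied as purified proteasome complex. Measure: % inhibition of Ub-AMC cleavage fluorescence. Medium: pH 7.4 Tris-HCl (50 mM) with ovalbumin, ATP-MgCl2, DTT. Times: 30 min preincubation with enzyme, 25 min cleavage at room temperature. Detection: AMC fluorescence intensity at 355/460 nm.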
Numbers stand for hits; – = inactive; · = no result shown.

SMILES	CTSL1 counter	UBC9 SUMO inh	Neddyl block	UCH37 inh
Cc1cc(=O)n2nc(N3CCCC(C(=O)N4CCN(c5ccccc5)CC4)C3)sc2n1 (stereo not given)	17.4	–	–	–
COc1ccc(/C=C/C(=O)OCC(=O)NC2CCCCCCC2)cc1	·	·	–	–
O=C(NCc1ccco1)/C(=C\c1ccco1)NC(=O)c1ccccc1Cl	–	–	–	–
COc1cc(C=NNC(=S)Nc2cccc(Cl)c2C)ccc1OCC(=O)N1CC(C)OC(C)C1 (stereo not given)	·	·	·	–
CC(=O)N1c2ccccc2C(=O)C1N1CCCCC1 (stereo not given)	21	–	–	–
Cc1ccc(NC(=O)Nc2nnc(-c3ccncc3)s2)cc1C	–	72.8	–	–
COc1cccc(/C=N/n2nnnc2N)c1OCc1ccccc1Cl	–	–	41.4	·
CC(CC(=O)Nc1ccccn1)=NNC(=O)Cc1cccc2ccccc12	·	·	·	–
Cc1csc2ncc(C(=O)NCCC(c3ccccc3)c3ccccc3)c(=O)n12	–	–	–	–
COc1ccc(C(c2c(NC(=O)c3ccco3)sc(C)c2C)N2CCOCC2)cc1 (stereo not given)	·	·	45	–
CC1(C)CC(NC(=O)c2ccc(F)cc2)CC(C)(C)N1	·	·	–	·
NC(=S)N/N=C/c1ccc(/C=N/NC(N)=S)cc1	32.3	–	–	·
CC(=O)OCCCNc1cc(Sc2nc3ccccc3s2)c2nonc2c1[N+](=O)[O-]	–	92	–	·
COc1ccc(C(=O)c2c(C(F)(F)F)oc3c2C(=O)c2ccccc2C3=O)cc1OC	31	–	–	–
O=C(Cn1nc(-c2ccco2)ccc1=O)Nc1cc(C(F)(F)F)ccc1Cl	–	·	·	–
C/C=C/C(=O)N1CC2(CC(c3cccc(NC(=O)/C(C)=C/C)c3)=NO2)C[C@H]1C(N)=O (stereo not given in full)	18.5	–	–	–
N#Cc1c(=O)c2nc(NCCCO)ncc2n2c(=O)c3ccccc3[nH]c12	–	–	–	–
CCOC(=O)N1CCN(C(=O)c2ccc3c(c2)N(C)C(=O)/C(=C\c2ccc(OCC)c(OC)c2)S3)CC1	20	–	–	–
CCc1nnc(NC(=O)c2cc(-c3ccco3)nc3ccccc23)s1	–	67	–	–
COc1ccc(/C(C)=N/NC(=O)CNC(=O)c2ccco2)cc1	–	–	–	·
CN(C)CCCCNCCCNC(=O)C=NO	·	·	·	–
C=CCOc1ccc(/C=C2\C(=N)N3N=C(S(=O)(=O)CC)SC3=NC2=O)cc1OC	–	–	–	21.4
O=C(/C=C/c1ccco1)NCc1ccccn1	17	–	–	–
CCc1c(C)c2cc(Cl)c(O)c(CN(C)C)c2oc1=O	–	51	–	–
Cc1ccc(NC(=O)CN2C(=O)N/C(=C/c3cc(C)n(-c4ccc(C(=O)O)cc4)c3C)C2=O)cc1	·	–	–	–
SMILES	CTSL1 counter	UBC9 SUMO inh	Neddyl block	UCH37 inh
NC(=NO)c1ccccc1-n1cccc1	·	·	·	–
O=C1c2cccc3cccc(c23)C(=O)C1(O)O	18	·	–	–
CC(Oc1ccc2ccc(=O)oc2c1)C(=O)N1CCOCC1 (stereo not given)	–	·	53.0	–
COc1cc2ccccc2cc1C(=O)OCC(=O)N(C)c1c(N)n(Cc2ccccc2)c(=O)[nH]c1=O	–	·	49.2	–
O=C(CNC(=O)c1ccccc1)OC(C(=O)c1ccccc1)c1ccccc1 (stereo not given)	18.1	–	–	–
NC(=O)N/N=C/c1ccc2cccc(OCc3ccccc3)c2n1	–	57.5	·	·
CC(=O)NN=C(C)c1ccc(NC(=O)c2csc(C)c2C)cc1	·	·	·	–
Cc1ccc2c(cnn2C(=O)CCCC(=O)NCc2ccc(F)cc2)c1	87	–	–	–
CN(C)c1ccc(-c2nc3cnccn3c2Nc2ccc3c(c2)OCCO3)cc1	–	–	46	–
COc1ccc(OC)c(C=NNC(=O)Cn2ccnc2C)c1	·	·	·	–
COc1cc(C=NNC(=O)c2ccncc2)ccc1OC(=O)c1ccccc1Cl	·	·	·	–
O=C(O)COc1ccc(C=Nn2c(COc3ccccc3)nc3ccccc3c2=O)cc1	·	·	·	–
CC(=NNc1ccc(Cl)c(C(=O)O)c1)c1ccc[nH]1	·	·	·	–
COc1ccc(C(=O)NC2CC3CCCC(C2)N3Cc2ccccc2)cc1 (stereo not given)	–	–	–	–
